In the RNAGym collection of RNA variant scans (doi:10.1126/science.aae0568):
Variants at the floor of the assay were thinned out.

B1: tRNA (parent)
chain: GUUCCGUUGGCGUAAUGGUAACGCGUCUCCCUCCUAAGGAGAAGACUGCGGGUUCGAGUCCCGUACGGAACG

Variants of: B1
Assay: yeast fitness relative to wild type (ratio to wild type); higher = fitter; tRNA-Arg(CCU), competitive growth, 37 C, YPD
How it was run: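 Gene amplicons from the start population and from each of six end populations were read by 100-nucleotide paired-end sequencing. Those end populations came from pooled Saccharomyces cerevisiae strains carrying tRNA-Arg(CCU) gene variants at the native locus, competed in YPD at 37°C for 24 hours. Fitness relative to wild type was worked out from changes in genotype frequencies. Genotypes needed ≥ 100 starting reads, and estimates < 0.5 were set to 0.5.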

Variant	yeast fitness
G6C G17C C27U A40U C60U	≤ 0.5
G6A U59C	0.893
G6A U59G	0.912
G6A U59A	0.715
G6C G10C	0.649
G6C A43U G50A A70U	≤ 0.5
G6C C11U C24A	≤ 0.5
G6C A14G U16C A42U G52U	≤ 0.5
G6C A21G G48A	0.977
G6C A14G C49G G50A G58A	≤ 0.5
G6C A21G	0.857
G6C C49U U53A C66U A70U	≤ 0.5
G6C G17A A37G C60G A70U	≤ 0.5
G6C C11U A45U	0.559
G6C C33U A43G G58A C60U	0.554
G6C G17A A40U	≤ 0.5
G6C C11A G48C	0.627
G6C A20G C61G	≤ 0.5
G6C A15C A21C C34U A37U A57U	≤ 0.5
G6C C60G	0.731
G6C G25A A37U A42G	≤ 0.5
G6C C31U	0.93
G6C C31A	0.808
G6C G18C C22U	0.548

Variant	yeast fitness
G6A U26A A57C G67A A69U	≤ 0.5
G6C G12A C30G A36U A42C	≤ 0.5
G6C A14U A36G A42G G52A G58A	≤ 0.5
G6C A65G	0.94
G6C A15G C22A C29G A37C	≤ 0.5
G6C A14G G39C	≤ 0.5
G6C G9A A21U U28G C34U G63A	≤ 0.5
G6C C11G A15C G25C C27G C30G G38C A40G	≤ 0.5
G6C A14G U28A C46G U54C G68U	≤ 0.5
G6C C11U C34G U47G	≤ 0.5
G6C C33A A40G A57U	≤ 0.5
G6C A45C U47C G68C	≤ 0.5
G6C A45C G58A	0.587
G6C C11G U35A	≤ 0.5
G6C C30A A42C	0.546
G6C C27A	0.84
G6C C27G	0.567
G6C C27U	0.933
G6C C61G	0.675
G6C C61U	0.726
G6C C31G C46A G63C A65U	≤ 0.5
G6C A42G U53C C62U	≤ 0.5
G6C C22U C24G C27U C29A C30U C31G C49U C66U G67A	≤ 0.5
G6C A45U	0.823

Variant	yeast fitness
G6C G12A C31A A43G	≤ 0.5
G6A U28A C31G U35A U47A U54A	≤ 0.5
G6C G12A U35A	0.55
G6C C34G G38A U64A	≤ 0.5
G6A U32A A45U A69C	0.565
G6C A14G C27A A42C G52A G56A G63C	≤ 0.5
G6A U19A A20G G23A	≤ 0.5
G6C C11G C29U G50A C55U	≤ 0.5
G6C A21G G48A A57C G67A	≤ 0.5
G6C C11G C22U A69C	≤ 0.5
G6C C27A A42C G52A G56A G63C	≤ 0.5
G6C G17A C24A U32C A45C	≤ 0.5
G6C C30G A36C G58A	≤ 0.5
G6C C29G C60A	≤ 0.5
G6C G41C	0.671
G6C A14U A36G A40G C46A C62U	≤ 0.5
G6A U26A A37C A57U	≤ 0.5
G6C C46U C60A	0.644
G6C C55G G68A	≤ 0.5
G6C A20G A45U	0.507
G6C C11U C34G	≤ 0.5
G6C A20U C22U C24U	≤ 0.5
G6C G25A A37U	≤ 0.5
G6C C11A C34G	≤ 0.5

Variant	yeast fitness
G6C A57G	0.968
G6C G9A G48C G51C U53A C66A	≤ 0.5
G6C G10A U16G C24U G50C	0.609
G6C A37G G44C A57U G68C	≤ 0.5
G6A U16G A21G	0.544
G6C C31A G68C	0.502
G6C C55U A70G	0.7
G6C C11G C22U	0.606
G6C G41C C49G U54C U59G G63A C66U	≤ 0.5
G6C G18A	0.729
G6A U35C G44A G48C C55G A69U	≤ 0.5
G6A U53C	0.82
G6A U53A	0.663
G6A U28A G68A	0.533
G6C C24A A70C	≤ 0.5
G6C C24A G58C A65C	≤ 0.5
G6C A14C C24U C27G C29A A70G	≤ 0.5
G6C G12A	0.85
G6C G12C	0.676
G6A U32C C46G	0.694
G6C C31U U53C C62U	≤ 0.5
G6C C33G A36C C49A	≤ 0.5
G6C A45C G50A	0.629
G6C G25C A40U A65C	≤ 0.5

Variant	yeast fitness
G6C C11U A65U	0.578
G6C C30U C61G	≤ 0.5
G6C A37C G58C U59C	≤ 0.5
G6C C29G G39C	0.931
G6C A15U U26A A57C	0.707
G6C G12A C27U G39C G63A	≤ 0.5
G6C A42U G67A	≤ 0.5
G6C C46A G63A	0.689
G6C G12A C27U G39C	0.616
G6C A14C C27U	0.539
G6C C22A G41A G44A C46A G52A C66U	≤ 0.5
G6C G9A A21U U28C U35G A36C A65G C66A	≤ 0.5
G6C A70C	0.938
G6C A70G	0.948
G6C C22A C31G	≤ 0.5
G6C A42G C46A	0.695
G6C C46G C62U G63A C66U	≤ 0.5
G6C C11G A15G C66A	≤ 0.5
G6C G17A A36U C46A U53C C66A	≤ 0.5
G6C G10A U16G C31A	≤ 0.5
G6A U35A	0.775
G6C C11G A14U A20G C22U G44A C55A	≤ 0.5
G6C A15C A21C C34U A37U A69U	≤ 0.5
G6A U32C A37G C55A A65U G68C	≤ 0.5

Variant	yeast fitness
G6C A15U G23C C31G G41C G48C	0.574
G6C C24A C46G G52A	0.695
G6C C24U G38C A40G A65G	≤ 0.5
G6C G41A A45U	≤ 0.5
G6C A14U G18C C49U	≤ 0.5
G6A U32C	0.839
G6C G25C	0.971
G6C G25A	1.17
G6C G17A C24A U32C A45C C60A	≤ 0.5
G6C C11G C61U	≤ 0.5
G6C G25A C27G U59A U64G	≤ 0.5
G6C A20G A42U	0.63
G6C C62A G67C	≤ 0.5
G6C A15U G23A C29U A43G	≤ 0.5
G6C A20U C30G C61A	≤ 0.5
G6C C27G C34A A65C	≤ 0.5
G6A U47A U64A	≤ 0.5
G6C A36U A43G G48A C49U U53C	≤ 0.5
G6C C49U	0.965
G6A U19G	0.828
G6C G17A U19G A69U	≤ 0.5
G6C G23C C24A	0.585
G6C C31U A36G G52C G68A	≤ 0.5
G6C G23C C24U G68A	0.689

Variant	yeast fitness
G6C A15C A21C C34U A37U C55A U59C C61A C62U	0.537
G6C A45U C60A C61A G63A	≤ 0.5
G6A U53A G67U G68A	≤ 0.5
G6C A15U A42G A65G	≤ 0.5
G6C A14G C46G C62U C66U	≤ 0.5
G6C A36C	0.53
G6C A36G	0.875
G6C A36U	0.653
G6C A14G A20C U54A A57C	≤ 0.5
G6C A14G A20C C66U	≤ 0.5
G6A U47C A57C	≤ 0.5
G6A U28A	0.821
G6A U28G	0.886
G6A U28C	0.898
G6C C11G A15U C31G C61G A69G	0.657
G6A U54G G58A	≤ 0.5
G6C C11A C22U U47C C66A	≤ 0.5
G6C G17A C30U A42C	0.63
G6C C24U U47C A57U	≤ 0.5
G6C G9C U54C	0.603
G6C G17A A36G C60U G63C	≤ 0.5
G6C A37U U53C A69U	≤ 0.5
G6C C27U G51U G67A	≤ 0.5
